In all, about 330,000 compounds went through this assay and about 220 (0.067%) were called active.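 How the source made its calls: active means response, share of CD8 T cells binding vesicles, and their 90th percentile fluorescence all below set limits (cut at about 80% in these data, passing the limit was not always enough); inactive means the rest, inconclusive results apart.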 The entries come from a sample that favours actives as a whole.
assay: murine CD8 T cell vesicle adhesion modulation – mouse 2C CD8+ T cells, flow cytometry, primary screen (AID 2052); settings: 2C CD8+ T cell-vesicle binding, at 7 µM, stronger effect = lower value; double positive events: measured here: CD8+ vesicle-bound cell fraction;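 on double positive events: binding gate set so that unloaded-vesicle control wells show 10% double positive cells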;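 on response (vesicle binding): values below 100% mean blocked vesicle binding to the CD8+ T cells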
In short: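 Material: murine 2C transgenic CD8+ T lymphocytes / Also added: QL9-peptide-loaded Drosophila micro-vesicles bearing Ld, ICAM-1 and B7-1 / Schedule: binding step 1.5 h, 37 °C, antibody labelling 20 min, ice / Signal: flow cytometry, PE anti-B7-1 (FL2) versus Alexa647 anti-CD8 (FL8), PFA-fixed / Evaluation: percent CD8+ FL2 mean versus row control / Benchmarks: naked versus QL9-loaded vesicles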

SMILES | double positive events [%] | response (vesicle binding)
COc1ccc(C(=O)NCc2ccc(C)cc2)cc1S(=O)(=O)N1CCCC1 | 47.1 | 276% (inactive)
Cc1ccccc1NC(=O)Nc1ccccc1N1CCCCC1 | 27.3 | 308% (inactive)
O=C(NC1CCCC1)C(c1c(F)cccc1Cl)N(C(=O)c1csnn1)C1CC1 (configuration not stated) | 17.4 | 421% (inactive)
Cc1ccccc1CN(c1ccc(C(=O)NCC2CCCO2)cc1)S(C)(=O)=O (configuration not stated) | 4.3 | 168% (inactive)
CC(=O)N1CCc2cc(S(=O)(=O)NC3CCCCC3)ccc21 | 27 | 222% (inactive)
O=C(Nc1ccc(N2CCOCC2)cc1)c1ccc(-c2ccccc2[N+](=O)[O-])o1 | 30.7 | 205% (inactive)
CC(=O)Nc1nc2c(s1)C(=O)NCC(C)(C)C2 | 50.4 | 439% (inactive)
CCOC(=O)c1ccccc1NC(=S)N1CCC(C(N)=O)CC1 | 33.7 | 285% (inactive)
Cc1cc(C)c(NC(=O)CSc2nc3ccncc3[nH]2)c(C)c1 | 24.7 | 968% (inactive)
COc1cc(/C=C/C(=O)N2CCc3ccccc3C2)cc(OC)c1OC | 39.9 | 216% (inactive)
CCNC(=O)Nc1ccc(S(=O)(=O)Nc2cnc(C)nc2C)cc1 | 18.1 | 230% (inactive)
COc1cc(N)c(Cl)cc1C(=O)OCC(=O)c1ccc2c(c1)NC(=O)CO2 | 29.1 | 484% (inactive)
O=C(Nc1ccc(CSc2ccccc2)cc1)c1ccc(CN2CCOCC2)cc1 | 48.3 | 264% (inactive)
COc1cccc(NC(=O)COc2cc(C)cc3oc(=O)cc(C)c23)c1 | 34.7 | 510% (inactive)
Cc1ccc(OCC(=O)Nc2ccc(C(=O)O)cc2NC(=O)COc2ccc(C)c(C)c2)cc1C | 35.6 | 196% (inactive)
Cc1ccc(NC(=O)CN(C)S(=O)(=O)c2cnc[nH]2)cc1C | 18.7 | 261% (inactive)
COC(=O)C1=CO[C@@H](O[C@@H]2O[C@H](CO)[C@@H](O)[C@H](O)[C@H]2O)C2C1C[C@H](O)[C@@H]2C (some centres not stated) | 33.1 | 220% (inactive)
C[C@H](OC(=O)n1ccnc1)[C@@H]1O[C@@]2(C)CCC[C@@H]1O2 | 24.9 | 376% (inactive)
CSc1nnc(SCc2nc3sc(C(=O)O)c(C)c3c(=O)[nH]2)s1 | 37.4 | 501% (inactive)
CCOc1ccc(CCNC(=O)COC(=O)C2CCN(c3ccc(C(F)(F)F)cn3)CC2)cc1OCC | 38.6 | 818% (inactive)
Cc1oc2c(F)c(F)c(F)c(F)c2c1S(=O)(=O)Nc1cccc(C(F)(F)F)c1 | 13.2 | 170% (inactive)
NS(=O)(=O)c1cc(Cl)c(Cl)c(S(N)(=O)=O)c1 | 42.1 | 570% (inactive)
COC/C=C/C1=CC2=CC(=O)C(C)(OC(=O)CCC(=O)OC)C(=O)C2=CO1 (configuration not stated) | 30.4 | 292% (inactive)
Cc1cc(C)n2nc(C(=O)OCC(=O)N(C)CC(=O)Nc3ccc(F)cc3)nc2n1 | 43 | 342% (inactive)
COC(=O)C(C(=O)Nc1cccc(C)n1)C1CCCCCC1 (configuration not stated) | 44.3 | 158% (inactive)
Cn1nnnc1NCc1ccc(Cl)c(Cl)c1 | 43.7 | 445% (inactive)

Source: PubChem BioAssay AID2052 (NMMLSC, 2009)
